# Data reported in ChEMBL document CHEMBL1671809, “Discovery of phosphoric acid mono-{2-[(E/Z)-4-(3,3-dimethyl-butyrylamino)-3,5-difluoro-benzoylimino]-thiazol-3-ylmethyl} ester (Lu AA47070): a phosphonooxymethylene prodrug of a potent and selective hA(2A) receptor antagonist” (J Med Chem, 2011).
# Columns and labels:
# [1] = target: T1, Adenosine receptor A2a (Homo sapiens, UniProt P29274); experiment: Displacement of [3H]-ZM241385 from human adenosine A2A receptor expressed in high five cells after 30 mins by scintillation counting
# T1 sequence (P29274 whole entry): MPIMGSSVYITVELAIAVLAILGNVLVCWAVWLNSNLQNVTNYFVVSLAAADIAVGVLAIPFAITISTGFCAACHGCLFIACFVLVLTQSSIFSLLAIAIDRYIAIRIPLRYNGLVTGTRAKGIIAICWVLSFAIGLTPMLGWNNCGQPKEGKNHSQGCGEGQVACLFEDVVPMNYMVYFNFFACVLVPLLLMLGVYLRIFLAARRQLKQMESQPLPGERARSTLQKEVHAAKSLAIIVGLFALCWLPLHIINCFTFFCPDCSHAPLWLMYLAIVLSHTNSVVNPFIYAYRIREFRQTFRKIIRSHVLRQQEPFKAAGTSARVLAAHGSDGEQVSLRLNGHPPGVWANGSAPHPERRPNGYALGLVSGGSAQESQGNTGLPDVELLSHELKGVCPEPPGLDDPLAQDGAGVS
# [2] = target: T2, Adenosine receptor A1 (Homo sapiens) (UniProt P30542); experiment: Displacement of [3H]-DPCPX from human adenosine A1 receptor expressed in CHO cells at 10 uM after 30 mins by scintillation counting; type: cell-based
# T2 sequence (whole entry): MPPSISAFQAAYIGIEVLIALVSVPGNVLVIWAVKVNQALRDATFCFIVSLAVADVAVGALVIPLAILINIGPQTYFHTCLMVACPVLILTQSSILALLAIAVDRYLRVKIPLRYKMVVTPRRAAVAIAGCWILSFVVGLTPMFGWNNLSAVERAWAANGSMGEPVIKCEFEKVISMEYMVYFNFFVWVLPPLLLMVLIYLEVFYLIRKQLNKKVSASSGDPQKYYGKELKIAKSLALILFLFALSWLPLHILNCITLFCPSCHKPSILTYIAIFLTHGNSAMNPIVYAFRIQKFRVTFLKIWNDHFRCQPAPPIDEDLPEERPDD
# [3] = system: Liver microsomes; experiment: Intrinsic clearance in human liver microsomes at 1 uM after 60 mins by LC-MS/MS analysis; type: ADME, Microsome; conditions: 1 h
# In short: (§1)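 Compound at 1 μM with human or rat liver microsomes (0.5 mg protein/mL) plus NADPH at 37 C. Samples at 0, 5, 15, 30 and 60 min, quenched with acetonitrile, analysed by LC-MS/MS.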
# [4] = system: Liver microsomes; experiment: Intrinsic clearance in rat liver microsomes at 1 uM after 60 mins by LC-MS/MS analysis; type: ADME, Microsome; conditions: 1 h; in short: as §1
# [5] = target: T3, Cytochrome P450 1A2 (Homo sapiens, UniProt P05177); experiment: Inhibition of recombinant CYP1A2 after 28 mins; type: ADME
# T3 sequence (P05177 whole entry): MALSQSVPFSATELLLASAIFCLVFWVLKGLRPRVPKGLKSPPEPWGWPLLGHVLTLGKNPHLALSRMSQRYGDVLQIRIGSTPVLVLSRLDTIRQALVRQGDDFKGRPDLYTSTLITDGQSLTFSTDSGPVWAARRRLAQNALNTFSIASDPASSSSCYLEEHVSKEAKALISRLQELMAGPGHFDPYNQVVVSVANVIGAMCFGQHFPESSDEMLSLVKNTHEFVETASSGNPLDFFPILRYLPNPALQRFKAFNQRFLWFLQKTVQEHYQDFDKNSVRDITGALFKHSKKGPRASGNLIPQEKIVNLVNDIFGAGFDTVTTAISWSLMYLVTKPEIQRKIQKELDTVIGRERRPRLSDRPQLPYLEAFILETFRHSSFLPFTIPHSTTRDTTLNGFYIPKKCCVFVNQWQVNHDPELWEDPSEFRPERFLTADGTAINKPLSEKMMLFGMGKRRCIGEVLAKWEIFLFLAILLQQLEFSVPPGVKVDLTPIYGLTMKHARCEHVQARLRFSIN
# In short: (§2)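 Recombinant CYP supersomes incubated in phosphate buffer with eight compound concentrations (40-0.02 μM) and fluorogenic substrates. CYP1A2: 7-ethoxy-3-cyanocoumarin 10 μM, 28 min. CYP2C19: same substrate 50 μM, 45 min. CYP2D6: AMMC 3 μM, 45 min. CYP3A4: resorufin benzyl ether 100 μM, 30 min. Fluorescent metabolite read; IC50 relative to uninhibited controls.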
# [6] = target: Cytochrome P450 2C9 (Homo sapiens, UniProt P11712); experiment: Inhibition of recombinant CYP2C9 after 45 mins; type: ADME
# Cytochrome P450 2C9, sequence (P11712 whole entry): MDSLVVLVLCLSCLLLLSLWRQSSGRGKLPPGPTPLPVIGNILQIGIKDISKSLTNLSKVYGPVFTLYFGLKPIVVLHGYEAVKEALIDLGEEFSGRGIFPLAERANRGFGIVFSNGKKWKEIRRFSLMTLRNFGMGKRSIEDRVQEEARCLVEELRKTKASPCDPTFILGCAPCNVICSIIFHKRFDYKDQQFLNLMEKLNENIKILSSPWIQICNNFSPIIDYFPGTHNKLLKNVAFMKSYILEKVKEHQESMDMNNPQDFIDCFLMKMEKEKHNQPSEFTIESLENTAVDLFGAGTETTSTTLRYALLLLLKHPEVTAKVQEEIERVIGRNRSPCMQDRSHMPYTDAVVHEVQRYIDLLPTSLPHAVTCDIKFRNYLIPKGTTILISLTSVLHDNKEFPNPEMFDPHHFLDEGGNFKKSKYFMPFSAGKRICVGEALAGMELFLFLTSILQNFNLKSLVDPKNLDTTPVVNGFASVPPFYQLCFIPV
# [7] = target: Cytochrome P450 2C19 (Homo sapiens, UniProt P33261); experiment: Inhibition of recombinant CYP2C19 after 45 mins; type: ADME; in short: as §2
# Cytochrome P450 2C19, sequence (P33261 whole entry): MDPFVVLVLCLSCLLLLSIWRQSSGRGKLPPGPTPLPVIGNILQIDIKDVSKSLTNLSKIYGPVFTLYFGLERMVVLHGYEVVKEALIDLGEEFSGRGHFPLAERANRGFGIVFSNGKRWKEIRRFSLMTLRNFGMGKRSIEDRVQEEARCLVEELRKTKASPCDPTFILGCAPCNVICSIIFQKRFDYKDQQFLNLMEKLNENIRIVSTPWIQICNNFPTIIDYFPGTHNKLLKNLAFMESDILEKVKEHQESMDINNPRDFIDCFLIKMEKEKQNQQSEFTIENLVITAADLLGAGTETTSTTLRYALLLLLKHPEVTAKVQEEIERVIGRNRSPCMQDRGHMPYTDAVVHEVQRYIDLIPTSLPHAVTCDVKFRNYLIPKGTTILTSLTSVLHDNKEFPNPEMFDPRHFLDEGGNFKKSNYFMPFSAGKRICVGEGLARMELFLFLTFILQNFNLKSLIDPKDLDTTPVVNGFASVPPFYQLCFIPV
# [8] = target: Cytochrome P450 2D6 (Homo sapiens, UniProt P10635); experiment: Inhibition of recombinant CYP2D6 after 45 mins; type: ADME; in short: as §2
# Cytochrome P450 2D6, sequence (P10635 whole entry): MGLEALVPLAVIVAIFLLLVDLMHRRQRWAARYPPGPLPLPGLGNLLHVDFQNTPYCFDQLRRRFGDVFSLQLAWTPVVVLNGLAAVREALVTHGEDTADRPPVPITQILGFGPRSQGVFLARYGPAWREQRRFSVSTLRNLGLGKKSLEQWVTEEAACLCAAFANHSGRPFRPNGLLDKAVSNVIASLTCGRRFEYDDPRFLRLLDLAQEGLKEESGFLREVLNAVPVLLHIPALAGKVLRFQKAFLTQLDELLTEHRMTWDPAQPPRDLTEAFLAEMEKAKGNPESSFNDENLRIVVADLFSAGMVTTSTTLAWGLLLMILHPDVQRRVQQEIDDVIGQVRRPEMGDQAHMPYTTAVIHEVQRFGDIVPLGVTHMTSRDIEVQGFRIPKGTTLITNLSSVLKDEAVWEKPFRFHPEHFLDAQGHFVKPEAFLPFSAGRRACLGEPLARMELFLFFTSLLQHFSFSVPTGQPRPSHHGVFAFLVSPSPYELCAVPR
# [9] = target: Cytochrome P450 3A4 (Homo sapiens, UniProt P08684); experiment: Inhibition of recombinant CYP3A4 after 30 mins; type: ADME
# Cytochrome P450 3A4, sequence (P08684 whole entry): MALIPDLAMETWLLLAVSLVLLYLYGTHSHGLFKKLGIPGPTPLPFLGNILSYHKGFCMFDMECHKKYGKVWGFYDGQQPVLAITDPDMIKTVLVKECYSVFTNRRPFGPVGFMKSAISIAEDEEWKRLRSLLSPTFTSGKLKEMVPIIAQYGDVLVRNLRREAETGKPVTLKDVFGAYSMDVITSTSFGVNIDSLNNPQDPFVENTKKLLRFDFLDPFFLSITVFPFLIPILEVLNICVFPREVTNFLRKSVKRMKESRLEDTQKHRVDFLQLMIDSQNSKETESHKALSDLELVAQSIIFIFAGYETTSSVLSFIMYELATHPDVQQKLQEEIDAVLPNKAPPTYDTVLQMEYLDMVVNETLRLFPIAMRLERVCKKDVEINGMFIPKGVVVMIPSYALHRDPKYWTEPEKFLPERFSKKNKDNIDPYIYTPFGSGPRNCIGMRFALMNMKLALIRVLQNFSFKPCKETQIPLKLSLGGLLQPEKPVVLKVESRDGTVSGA
# In short: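 Recombinant CYP supersomes incubated in phosphate buffer with eight compound concentrations (40-0.02 μM) and fluorogenic substrates. CYP3A4: resorufin benzyl ether 100 μM, 30 min. Fluorescent metabolite read; IC50 relative to uninhibited controls.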
# [10] = system: Caco-2; experiment: Efflux ratio of permeability from basolateral to apical over apical to basolateral side in human Caco2 cells after 21 to 28 days by LC-MS/MS analysis
# [11] = target: T1, Adenosine receptor A2a; experiment: Displacement of [3H]-ZM241385 from human adenosine A2A receptor expressed in high five cells at 10 uM after 30 mins by scintillation counting
# In short: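 hA2A membranes from baculovirus-infected High Five cells (harvested 72 h), pretreated with adenosine deaminase 2 U/mL for 30 min at 37 C. Membranes at 10.6 μg protein/well were incubated with 1 nM [3H]-ZM241385 in 50 mM Tris/HCl pH 7.4 for 30 min at 25 C. GF/B filtration, scintillation counting. Nonspecific binding by CGS15943. Percent displacement at 10 μM.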
# [12] = target: T4, Adenosine receptor A1 (Homo sapiens, UniProt P30542); experiment: Displacement of [3H]-DPCPX from human adenosine A1 receptor expressed in CHO cells after 30 mins by scintillation counting; type: cell-based
# T4 sequence (P30542 whole entry): T2 sequence (whole entry)
# In short: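 CHO-hA1 membranes at 10.8 μg protein/well, pretreated with adenosine deaminase (2 U/mL, 30 min, 37 C), were incubated with 1 nM [3H]-DPCPX in 50 mM Tris/HCl pH 7.4 for 30 min at 25 C across 10 compound concentrations. Filtration on PEI-soaked GF/B, scintillation counting. Nonspecific binding by CGS15943. Ki by Cheng-Prusoff. Means of ≥2 determinations.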
# [13] = species on record: Homo sapiens; experiment: Selectivity ratio of Ki for human adenosine A1 receptor to Ki for human adenosine A2A receptor
# [14] = Aqueous solubility of the compound at pH 6.9; type: physicochemical; conditions: buffer
# [15] = Chemical stability of the compound assessed as half life; type: physicochemical
# In short: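 Prodrug was dissolved in water, filtered, and diluted to approximately 0.05 mg/mL in buffers of different pH. Sealed vials were stored at 50 C to accelerate hydrolysis. Samples were diluted 1:1 with acetonitrile and analysed by HPLC for prodrug and hydrolysis products.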
# [16] = system: Rattus norvegicus; experiment: Tmax in Sprague-Dawley rat assessed as 4-(3,3-Dimethyl-butyrylamino)-3,5-difluoro-N-thiazol-2-yl-benzamide level at 1.5 mg/kg, po; type: ADME, organism-based; set-up: dose 1.5 mg/kg, route oral; conditions: in vivo
# In short: (§3)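 Prodrugs dosed po in aqueous 10% hydroxypropyl β-cyclodextrin (2 mL/kg) to rats; doses expressed as parent-drug equivalents; n = 3. Six tail-vein blood samples (~100 μL) taken between 5 and 420 min. Parent drug in plasma measured by HTLC-MS/MS. Profiles fitted with a one-compartment model; AUC extrapolated to infinity.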
# [17] = system: Rattus norvegicus; experiment: Cmax in Sprague-Dawley rat assessed as 4-(3,3-Dimethyl-butyrylamino)-3,5-difluoro-N-thiazol-2-yl-benzamide level at 1.5 mg/kg, po; type: ADME, organism-based; set-up: dose 1.5 mg/kg, route oral; conditions: in vivo; in short: as §3
# [18] = system: Rattus norvegicus; experiment: Oral bioavailability in Sprague-Dawley rat assessed as 4-(3,3-Dimethyl-butyrylamino)-3,5-difluoro-N-thiazol-2-yl-benzamide level at 1.5 mg/kg; type: ADME, organism-based; conditions: in vivo; in short: as §3
# [19] = system: Rattus norvegicus; experiment: AUC in Sprague-Dawley rat assessed as 4-(3,3-Dimethyl-butyrylamino)-3,5-difluoro-N-thiazol-2-yl-benzamide level at 15 mg/kg, po; type: ADME, organism-based, Plasma; set-up: dose 15 mg/kg, route oral; conditions: in vivo; in short: as §3
# [20] = system: Rattus norvegicus; experiment: Tmax in Sprague-Dawley rat assessed as 4-(3,3-Dimethyl-butyrylamino)-3,5-difluoro-N-thiazol-2-yl-benzamide level at 15 mg/kg, po; type: ADME, organism-based; set-up: dose 15 mg/kg, route oral; conditions: in vivo; in short: as §3
# [21] = system: Rattus norvegicus; experiment: Cmax in Sprague-Dawley rat assessed as 4-(3,3-Dimethyl-butyrylamino)-3,5-difluoro-N-thiazol-2-yl-benzamide level at 15 mg/kg, po; type: ADME, organism-based; set-up: dose 15 mg/kg, route oral; conditions: in vivo; in short: as §3
# [22] = system: Rattus norvegicus; experiment: Oral bioavailability in Sprague-Dawley rat assessed as 4-(3,3-Dimethyl-butyrylamino)-3,5-difluoro-N-thiazol-2-yl-benzamide level at 15 mg/kg; type: ADME, organism-based; conditions: in vivo; in short: as §3
compound,measurement,setting,value
Cc1ccccc1C(=O)Nc1ccc(C(=O)Nc2nccs2)cc1,Ki,[1],220 nM
same,inhibition,[2],47%
same,CL,[3],0.5 L/min
same,CL,[4],5 mL/min
same,IC50,[5],> 40000 nM
same,IC50,[6],> 40000 nM
same,IC50,[7],23000 nM
same,IC50,[8],> 40000 nM
same,IC50,[9],1400 nM
same,Ratio,[10],0.8
CC(C)(C)CC(=O)Nc1ccc(NC(=O)c2nccs2)cc1,inhibition,[11],18%
COc1c(C(=O)Nc2nccs2)ccc(NC(=O)CC(C)(C)C)c1F,Ki,[1],12 nM
same,Ki,[12],220 nM
same,Ratio Ki,[13],18
Cc1nc(NC(=O)c2ccc(NC(=O)CC(C)(C)C)cc2)sc1C,Ki,[1],220 nM
CC(C)(C)CNC(=O)c1ccc(NC(=O)c2nccs2)cc1,inhibition,[11],0%
Cc1cc(C(=O)Nc2nccs2)cc(Cl)c1NC(=O)CC(C)(C)C,Ki,[1],32 nM
same,Ki,[12],580 nM
same,Ratio Ki,[13],18
CC(C)(C)CC(=O)Nc1ccc(C(=O)Nc2nccs2)cc1,Ki,[1],36 nM
same,inhibition,[2],39%
same,CL,[3],0.7 L/min
same,CL,[4],11 mL/min
same,IC50,[5],> 40000 nM
same,IC50,[6],> 40000 nM
same,IC50,[7],> 40000 nM
same,IC50,[8],> 40000 nM
same,IC50,[9],> 40000 nM
same,Ratio,[10],0.7
CCCC(=O)Nc1ccc(C(=O)Nc2nccs2)cc1,Ki,[1],350 nM
same,inhibition,[2],54%
same,CL,[3],0.8 L/min
same,CL,[4],18 mL/min
same,IC50,[5],> 40000 nM
same,IC50,[6],> 40000 nM
same,IC50,[7],36000 nM
same,IC50,[8],> 40000 nM
same,IC50,[9],> 40000 nM
same,Ratio,[10],0.7
CC(C)(C)CNC(=O)c1ccc(C(=O)Nc2nccs2)cc1,Ki,[1],110 nM
CC(C)(C)CC(=O)Nc1c(F)cc(C(=O)/N=c2\sccn2COP(=O)(O)O)cc1F,solubility,[14],8600 µg/mL
same,half-life,[15],> 66.7 days
same,Tmax,[16],30 min
same,Cmax,[17],869 ng/mL
same,F,[18],55%
same,AUC,[19],35000 ng·h/mL
same,Tmax,[20],24 min
same,Cmax,[21],6413 ng/mL
same,F,[22],66%
COc1cc(NC(=O)CC(C)(C)C)ccc1C(=O)Nc1nccs1,Ki,[1],50 nM
same,Ki,[12],1100 nM
same,Ratio Ki,[13],22
CC(C)(C)CC(=O)Nc1ccc(C(=O)Nc2nccs2)cc1F,Ki,[1],9.2 nM
same,Ki,[12],650 nM
same,Ratio Ki,[13],71
COc1cc(C(=O)Nc2nccs2)ccc1NC(=O)CC(C)(C)C,Ki,[1],17 nM
same,Ki,[12],340 nM
same,Ratio Ki,[13],20
